HIV Env fusion – HIV envelope-mediated fusion inhibition; AID 651610; 360,000 compounds, 1.1% hits; inhibition, % at 12.3 µM; HeLa-JRFL Env/CEM21 cell fusion, luciferase;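 active = mean replicate inhibition score of at least 50 and every replicate individually at or above 50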;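 also: 0% = plate neutral controls and 100% = maraviroc near 300 nM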
Ecoli rRNA inh – inhibitors of bacterial rRNA selective over humanized ribosomes | E. coli WT GFP vs humanized-ribosome RFP mutants, fluorescence, 24 h; active compounds read low; DMSO median 0, no signal -100 | GFP signal change (wild-type ribosome), % (concentration not given with the values) | 350,000 compounds, 1.6% hits | AID 720706;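 active = significant combined selectivity score with lowered wild-type GFP, culture density cut under 30%, mutant RFP and density less affected; inactive = any of these conditions unmet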
ERp5 inh – blocks human ERp5 reductase activity on insulin; ERp5 insulin aggregation, absorbance 650 nm, 90 min; inhibition, % at 9.99 µM; 350,000 compounds, 0.05% hits;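 active = mean replicate inhibition above about 25%, with every replicate also reaching it, limit read from the data, passing the limit was not always enough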
Target sequence (Q15084 whole entry, looked up): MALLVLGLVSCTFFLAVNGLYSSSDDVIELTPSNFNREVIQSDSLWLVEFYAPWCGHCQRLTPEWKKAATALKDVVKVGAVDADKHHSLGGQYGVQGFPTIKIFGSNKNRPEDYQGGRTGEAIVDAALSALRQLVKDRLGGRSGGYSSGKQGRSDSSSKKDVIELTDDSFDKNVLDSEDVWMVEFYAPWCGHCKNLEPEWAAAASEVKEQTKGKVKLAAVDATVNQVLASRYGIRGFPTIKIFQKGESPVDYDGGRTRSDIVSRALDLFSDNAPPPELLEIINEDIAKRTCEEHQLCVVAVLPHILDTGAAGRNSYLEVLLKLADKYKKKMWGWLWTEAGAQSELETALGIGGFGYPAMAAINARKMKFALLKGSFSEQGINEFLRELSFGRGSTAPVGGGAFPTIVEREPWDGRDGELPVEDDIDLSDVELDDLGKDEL
PDI inh – blocks human protein disulfide isomerase activity; PDI insulin aggregation turbidity, A650, 90 min; inhibition, % at 10 µM; 350,000 compounds, 0.052% hits;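 active = mean inhibition across replicates of 30% or more, whatever share of single replicates reach that level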
PvdQ acylase – blocks Pseudomonas aeruginosa PvdQ acylase activity; purified PvdQ acylase, fluorescence plate reader; inhibition, % at 10 µM; 340,000 compounds, 0.063% hits; in the data active = inhibition above about 30%, passing the limit was not always enough;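 also: 0% = vehicle neutral wells and 100% = reference inhibitor wells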
FN deposition inh – fibronectin deposition inhibition. inhibition, % at 12.6 µM. 350,000 compounds, 0.086% hits. AID 743247. AH1F fibroblasts, Alexa488-fibronectin deposition fluorescence, overnight;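 active = mean inhibition across replicates of 30% or more, regardless of how many single replicates reach that level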;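 also: positive control wells lacked labelled fibronectin entirely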
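Assay system: AH1F fibroblasts assembling fluorescent fibronectin matrix; Amount: 10000 AH1F cells per well; Buffer or medium: DMEM, 2% serum; Probe or stimulus: Alexa488-fibronectin, 24 nM final in well; Doses: single compound dose, delivered by pin transfer; Incubation: 1 h adhesion, overnight exposure; Measured by: fluorescence 485/525 nm; Read-out: fibronectin deposition inhibition.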
* = called active by the depositor; [ ] = remark or other dose. An excerpt weighted towards active compounds, which were near 2.2% of everything screened.

For CCOC(=O)C1CSCCS(=O)(=O)N1Cc1cc(F)ccc1Br (stereo unspecified) the results were HIV Env fusion -11, Ecoli rRNA inh -34*, ERp5 inh 0 and FN deposition inh -18.
For Cn1cc(CN2CCCC(C(=O)c3cc(F)ccc3F)C2)c2ccccc21 (stereo unspecified) the results were HIV Env fusion 12, Ecoli rRNA inh -10, ERp5 inh 6, PDI inh 0, PvdQ acylase -11 and FN deposition inh 3.
O=C(CCc1nc2ccccc2s1)OCC(=O)c1ccccc1 was read as HIV Env fusion -6, Ecoli rRNA inh -20*, ERp5 inh 3, PDI inh -39, PvdQ acylase -8 and FN deposition inh 0.
`COc1ccccc1N1CCN(C(=O)CSc2nnc3n2C(C)(C)Cc2ccccc2-3)CC1` gave HIV Env fusion 74*, PDI inh 3, PvdQ acylase 1 and FN deposition inh -12.
`CN1C(C(=O)NCc2cccs2)=CC(c2ccc(F)cc2)=NS1(=O)=O` gave HIV Env fusion 71*, Ecoli rRNA inh -3, ERp5 inh 12, PDI inh 3, PvdQ acylase -10 and FN deposition inh -5.
For Cc1oc2ccc(OCc3ccc(Br)cc3)cc2c1C(=O)O the results were HIV Env fusion -5, Ecoli rRNA inh -26*, ERp5 inh 2, PDI inh 1, PvdQ acylase -1 and FN deposition inh -5.
`COCC(=O)Nc1ccc2c(c1)OC[C@@H](C)N(C(=O)CC1CC1)C[C@@H](C)[C@H](OC)CN(C)C2=O` gave HIV Env fusion 1[16.7 µM], Ecoli rRNA inh 3 and ERp5 inh -5.
For COc1ccc(CNC(=O)C2=CC(c3ccc(OC)c(OC)c3)=NS(=O)(=O)N2C)cc1 the results were Ecoli rRNA inh 6, ERp5 inh 1, PvdQ acylase -10 and FN deposition inh 6.
Screening CO[C@H]1CN(C)C(=O)c2ccc(NC(C)=O)cc2OC[C@H](C)N(C(=O)c2ccccc2F)C[C@H]1C returned HIV Env fusion -15[16.7 µM], Ecoli rRNA inh 0 and FN deposition inh -2.
CCCCNC(=S)N1CCn2cccc2C1c1ccccc1 (stereo unspecified) was read as HIV Env fusion 40, Ecoli rRNA inh 6, ERp5 inh -1, PDI inh -2, PvdQ acylase -12 and FN deposition inh 8.
`Clc1cccc(OCCOCCN2CCNCC2)c1Cl` gave HIV Env fusion 18, Ecoli rRNA inh -16*, ERp5 inh 2, PDI inh 6 and FN deposition inh 1.
Cc1cc(N2C(=O)C(O)=C(C(=O)c3cc4ccccc4o3)C2c2ccc(Cl)cc2)no1 (stereo unspecified) was read as HIV Env fusion -5, Ecoli rRNA inh -24*, ERp5 inh 6, PDI inh -2, PvdQ acylase -6 and FN deposition inh -3.
`COc1ccccc1NS(=O)(=O)c1cccc(C(=O)NN)c1` gave HIV Env fusion 12, PDI inh 7, PvdQ acylase 6 and FN deposition inh 9.
`Cc1cc(C)cc(Oc2coc3cc(OC(=O)c4cccnc4)ccc3c2=O)c1` gave HIV Env fusion -14, PDI inh 0, PvdQ acylase -12 and FN deposition inh -8.
COc1ccc(-c2c(-c3cc(OC)cc(OC)c3)n(C)c3ccc(-c4ccc5c(c4)OCCO5)cc23)cc1 was read as HIV Env fusion 56*, Ecoli rRNA inh 4, ERp5 inh 3, PDI inh -8, PvdQ acylase 4 and FN deposition inh -5.
Screening COc1cccc(NC(=S)NNC(=O)c2c([N+](=O)[O-])c(C)nn2C)c1 returned HIV Env fusion -49, PDI inh 0 and PvdQ acylase 9.
O=[N+]([O-])c1ccc(N/N=C/c2cccc(O)c2)cc1 was read as HIV Env fusion -79, Ecoli rRNA inh -53, ERp5 inh 2, PDI inh -7, PvdQ acylase 1 and FN deposition inh -9.
For O=C(N/N=C/c1ccccn1)c1ccccc1 the results were Ecoli rRNA inh -26*, ERp5 inh 0, PDI inh -4, PvdQ acylase -6 and FN deposition inh 3.
Screening Cn1nc(C(F)(F)F)c2cc(C(=O)Nc3ccc(F)c(Cl)c3)sc21 returned HIV Env fusion -14, Ecoli rRNA inh -30*, ERp5 inh -3, PDI inh -7, PvdQ acylase -2 and FN deposition inh -6.
Screening O=C([C@@H]1[C@@H](CO)[C@@H]2Cn3c(ccc(C4=CCCC4)c3=O)[C@@H]2N1Cc1nccs1)N1CCOCC1 returned HIV Env fusion 10[16.7 µM], Ecoli rRNA inh 2 and ERp5 inh 0.
CNC[C@H]1Oc2c(N)cccc2C(=O)N([C@@H](C)CO)C[C@H]1C was read as HIV Env fusion 2[16.7 µM] and ERp5 inh 86*.
For COc1ccccc1N(CC(=O)NCCSCc1ccccc1)S(=O)(=O)c1ccc(C)cc1 the results were HIV Env fusion 17, Ecoli rRNA inh 2, ERp5 inh 3, PDI inh -3, PvdQ acylase -7 and FN deposition inh 4.
For Cc1noc(C)c1S(=O)(=O)Nc1ccc2c(c1)C(=O)N([C@H](C)CO)C[C@@H](C)[C@H](CN(C)C)O2 the results were Ecoli rRNA inh 2, ERp5 inh -2 and FN deposition inh -5.
`O=C(Nc1ccccc1)C1Cc2c(-c3ccccc3Oc3ccccc3)ccnc2O1` (stereo unspecified) gave HIV Env fusion 11, Ecoli rRNA inh 5, ERp5 inh 1, PDI inh 7 and FN deposition inh -8.
`O=C1CCc2cc(S(=O)(=O)NCc3ccc(Cl)cc3)cc3c2N1CC3` gave HIV Env fusion -12, Ecoli rRNA inh 4, ERp5 inh 2, PDI inh -5, PvdQ acylase -5 and FN deposition inh -9.
`COc1ccc(NC(=O)Nc2ccc3c(c2)C(=O)N([C@H](C)CO)C[C@H](C)[C@H](CN(C)CC2CC2)OCCCC[C@H](C)O3)cc1` gave HIV Env fusion 64*[16.7 µM], Ecoli rRNA inh 1, ERp5 inh 7 and FN deposition inh -1.
Screening CCCCn1cnc2c(c(-c3ccccc3)c(-c3ccccc3)n2Cc2ccco2)c1=N returned HIV Env fusion 11, ERp5 inh -4, PDI inh 14 and FN deposition inh 39*.
Screening O=C(Nc1ccc(S(=O)(=O)N2CCOCC2)cc1)c1ccc([N+](=O)[O-])o1 returned HIV Env fusion -166, Ecoli rRNA inh -24*, ERp5 inh -2, PDI inh -2, PvdQ acylase 7 and FN deposition inh 9.

Assay outcomes (PubChem BioAssay)
